Here are results for seven compounds from paper PMC3982714 (International Journal of Oncology, 2012).

Molecules are shown by their SMILES. Read-outs that look alike come from different tables or passages of the source.

For data set [1] the following is noted: cited from earlier work.
The nature of data set [2]: Pharmacokinetics, HPLC analysis of plasma. The format is in vivo, Fisher 344 rats.
Data set [3] relates to AOM-induced colonic ACF and tumors. The format is in vivo, Fisher 344 rats. Particulars: for Weight: average ± SE. The method in brief: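 Male Fisher 344 rats, 3–4 weeks old, about 90 g, acclimated 1 week. AOM 15 mg/kg or saline given s.c. once weekly for 2 weeks. […] Rats weighed weekly. Week-20 colons formalin-fixed 24 h, stained with 0.2% methylene blue 3–5 min; ACF counted microscopically. Week-40 tumors counted; long and short diameters measured. Mean ± SEM, ANOVA.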

The format of data set [4] is in vivo, Fisher 344 rats. To be noted: 7 days. The method in brief: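 Male Fisher 344 rats, 8–9 weeks old, 7 per group. […] Killed by CO2 1 h after the last dose. Stomach, small intestine and colon inspected for ulcers under magnification, then formalin-fixed for histology. Heart, liver, lung and kidney collected for toxicity analysis.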
For the next data set, the system named is PGE2. Nature of the data set: PGE2 in culture media of LPS-stimulated macrophages by ELISA. The format is cell-based, mouse. To be noted: RAW 264.7 macrophages, 130 μM for 12 h, then LPS 100 ng/ml overnight. The gist of the method:
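RAW 264.7 mouse macrophages grown in DMEM. 1.5×10⁶ cells pre-incubated 12 h with test compound at 130 μM, then stimulated with LPS 100 ng/ml overnight. PGE2 in culture media measured by ELISA. Mean ± SEM, ANOVA.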

The test system of data set [5] is β-catenin. Nature of the data set: Immunofluorescent staining of β-catenin in colon sections of AOM rats. The format is in vivo, rat. To be noted: AOM study, 40 weeks.
In data set [6] the test system is NF-κB subunit p65. Nature of the data set: Immunofluorescent staining of phospho-p65 in colon sections of AOM rats. To be noted: AOM study, 40 weeks. The format is in vivo, rat. The gist of the method: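 Colons from rats killed at week 40 were formalin-fixed and paraffin-embedded; 4 μm sections cut. Antigen retrieval by microwaving 15 min in 0.01 mol/l citrate, pH 6.0. Blocked with 5% donkey serum 30 min. Rabbit anti-phospho-p65 (Ser276) with mouse anti-β-catenin, or control IgG, applied overnight at 4°C. Fluorescent donkey secondaries 1 h at room temperature. Viewed by fluorescence microscopy.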

Data set [7] concerns β-catenin. Description: Western blot of β-catenin in nuclear extracts of HCT116 cells. The format is cell-based, human. The method in brief:
(§1)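 HCT116 cells grown in RPMI-1640. Cytoplasmic and nuclear fractions prepared by lysis, with NP-40 added at a later step; supernatant taken as cytoplasm. Nuclei washed, then resuspended in extraction buffer and pelleted. Standard western blot. Probes: rabbit anti-phospho-p65 (Ser276) for p65; mouse anti-β-catenin for β-catenin.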

Data set [8] deals with NF-κB subunit p65. Nature of the data set: Western blot of p65 in nuclear extracts of HCT116 cells. The format is cell-based, human. The method in brief: as §1
[9] abbreviates: 20 weeks, saline, diet IBU 500 ppm or p-IBU 900 ppm.
[10] abbreviates: 40 weeks, saline, diet IBU 500 ppm or p-IBU 900 ppm.

Consider `CC(C)Cc1ccc(C(C)C(=O)OCCN(C)C)cc1.Cl` (stereo not drawn) [ibuprofen-O(CH2)2N(CH3)2HCl], for which the “GI toxic side effects compared to the parent molecule” value in data set [1] was “decreased”.
Turning to `CC(Cc1ccc(C(C)C(=O)O)cc1)C(=O)O` (stereo not drawn) [carboxy-ibuprofen], the “plasma level of metabolite” value in [2] (20 weeks (first value)) and in [2] (40 weeks) was 3000 nM each time.
Regarding `CC(C(=O)O)c1ccc(CC(C)(C)O)cc1` (stereo not drawn) [2-OH-ibuprofen], the “plasma level of metabolite” value in [2] (group fed a diet of ibuprofen) is 99000 nM; in data set [2] (group fed a diet of p-ibuprofen), 102000 nM.
Take `CC(C)Cc1ccc(C(C)C(=O)NCC(=O)O)cc1` (stereo not drawn) [ibuprofen-NHCH2COOH]: the “GI toxic side effects compared to the parent molecule” value in [1] is “decreased”.
`CC(C)Cc1ccc(C(C)C(=O)O)cc1` (stereo not drawn) [ibuprofen, Ibuprofen]: the Weight in data set [3] (20 weeks, AOM, diet IBU 500 ppm or p-IBU 900 ppm) is given as 406±118.91. For the same compound, in [3] (setting [9]), the “ACFs (ACF multiplicity)” value is 0, the Tumors was found to be 0 and the Weight is 416±6.11. In data set [3] (40 weeks, AOM, diet IBU 500 ppm or p-IBU 900 ppm), this compound yielded a Weight of 432±8.84. For the same compound, in data set [3] (setting [10]), the ACFs amounted to 0, the “Tumors (tumor multiplicity)” value is listed as 0 and the Weight amounted to 431±15.43. For the same compound, in data set [3] (week 20, AOM rats, diet ibuprofen 500 ppm or p-ibuprofen 900 ppm), the “reduction of the multiplicity of ACF compared with vehicle” value was 37.9%. The “reduction of the multiplicity of colon tumors compared with vehicle” value in data set [3] (week 40, AOM rats, diet ibuprofen 500 ppm or p-ibuprofen 900 ppm) was 56.6%. Besides, the “rats with stomach ulceration” value in data set [4] (ibuprofen 670 mg/kg by gavage, 7 rats) was 85.7%. The “ulceration in stomach or intestine” value in data set [4] (low dose by gavage) is recorded as “did not lead to ulceration”. The “suppression of PGE2 production compared to LPS-treated control” value in the data set with PGE2 is recorded as 84.1%. The “effect on AOM-induced β-catenin cytoplasmic accumulation and nuclear translocation” value in the data set with β-catenin [5] is recorded as “reduced”. Moreover, the “effect on phosphorylation of p65 (NF-κB activation)” value with NF-κB subunit p65 [6] is given as “not ibuprofen inhibited”. Also, the “β-catenin levels in nuclear extracts compared to vehicle-treated control” value in the data set on β-catenin [7] is listed as “markedly decreased”. For the same compound, the “nuclear translocation of the NF-κB subunit p65 (NF-κB activation)” value with NF-κB subunit p65 [8] is on record as “inhibitory effect was not observed”.
As for `CC(C(=O)O)c1ccc(C(O)C(C)C)cc1` (stereo not drawn) [1-OH-ibuprofen], the “plasma level of metabolite” value in [2] (20 weeks (first value)) was 4000 nM; in data set [2] (40 weeks), “undetectable”.
The corresponding values for `CC(C)Cc1ccc(C(C)C(=O)O[C@@H]2O[C@H](C(=O)O)[C@@H](O)[C@H](O)[C@H]2O)cc1` (stereo partly drawn) [ibuprofen-glucuronide] are 1000 nM and 1000 nM.
